# High-throughput results as filed in PubChem BioAssay.
# A selection: hits, their analogues and other compounds. The true share with any hit is near 1.9%.
# NR1D1 modulator: modulators of human Rev-erb alpha DNA binding; 0.79% of 370,000 active; Rev-erbα–FITC-DNA binding, fluorescence polarization, 90 min; P20393; activity, % at 10 µM; AID 1259318;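 active means activity above about 14%, limit read from the data; passing the limit was not always enough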;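 further: 0% = DMSO wells with 35 nM protein and 100% = DMSO wells with 750 nM protein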
# Target sequence (P20393 whole entry, looked up): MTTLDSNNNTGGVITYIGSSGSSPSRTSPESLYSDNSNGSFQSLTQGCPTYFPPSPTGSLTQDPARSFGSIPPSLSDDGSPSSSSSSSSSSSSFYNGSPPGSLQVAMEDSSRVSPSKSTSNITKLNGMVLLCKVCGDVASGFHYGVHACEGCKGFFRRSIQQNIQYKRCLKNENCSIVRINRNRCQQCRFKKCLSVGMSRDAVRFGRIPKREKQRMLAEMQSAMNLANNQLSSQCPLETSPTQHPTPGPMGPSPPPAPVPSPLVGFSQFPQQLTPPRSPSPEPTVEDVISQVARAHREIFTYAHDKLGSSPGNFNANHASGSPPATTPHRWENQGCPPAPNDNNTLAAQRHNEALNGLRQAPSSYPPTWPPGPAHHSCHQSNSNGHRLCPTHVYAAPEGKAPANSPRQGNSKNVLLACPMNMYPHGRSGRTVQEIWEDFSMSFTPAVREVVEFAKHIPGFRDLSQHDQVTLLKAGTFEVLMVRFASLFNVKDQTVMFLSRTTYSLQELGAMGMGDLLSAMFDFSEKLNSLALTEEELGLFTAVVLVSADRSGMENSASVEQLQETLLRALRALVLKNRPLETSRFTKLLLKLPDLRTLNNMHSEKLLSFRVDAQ
# NR2E3 ag-1: agonists of human nuclear receptor NR2E3; Q9Y5X4; GST-NR2E3/biotin-RetCOR TR-FRET, 1536-well; inhibition of corepressor binding, % at 4.78 µM; 0.12% of 320,000 active;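 active means percent inhibition above the cutoff of mean plus 3 SD of all tested compounds, set per screening campaign, cut at about 20% in these data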;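 further: 0% = DMSO wells and 100% = biotin wells as full block of FRET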
#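 Material – GST-tagged NR2E3 plus biotinylated RetCOR corepressor · Quantity – NR2E3 fusion 1.35 nM · Times – 5 h incubation at 4 °C · Medium – pH 7.5 Tris-based buffer · Technique – TR-FRET, Eu(K)-anti-GST donor, streptavidin-D2 acceptor, ex 340, em 617/671 nm · Benchmarks – high control biotin, low control 0.6% DMSO · Format – 1536-well plates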
# PG9 binder: binds the HIV-1 gp120 antibody PG9 | 0.43% of 360,000 active | TR-FRET gp120-PG9 antibody binding | AID 624416 | inhibition, % at 6.7 µM; in the data active means inhibition above about 8.5%
# SKN-1 block: inhibitors of C. elegans SKN-1; 0.49% of 360,000 active; inhibition, % at 21.8 µM; C. elegans VP596 Pgst-4::GFP/RFP ratio, acrylamide-induced, 24 h;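 active means interference check ratio from 0.5 to 1.5 plus GFP to RFP signal ratio inhibition reaching or exceeding a fixed threshold, cut at about 30% in these data, passing the limit was not always enough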
# NR2E3 ag-2: agonists of human NR2E3 nuclear receptor. Q9Y5X4. CHO-S Gal4-NCOR/VP16-NR2E3 two-hybrid, luciferase. inhibition of corepressor binding, % at 3.98 µM. 0.35% of 360,000 active;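 active means inhibition above the mean of all tested compounds plus 3 SD, cut at about 70% in these data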;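 further: 0% = DMSO with NR2E3 transfected cells and 100% = cells lacking NR2E3 construct; higher means lower luciferase signal from less NR2E3 corepressor binding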
# MT1-MMP act inh: MT1-MMP (human) activation inhibition | GFP/RFP ratio change, % at 20 µM | AID 651647 | 0.061% of 360,000 active | P50281 | HT1080 RFP-PRO-GFP cells, GFP/RFP ratio fluorescence, overnight; percent of plate control window, DMSO zero;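 active means GFP/RFP ratio change of at least 30% with cell ATP level not reduced by more than half and red fluorescence within 50% of control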
#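 Material: RFP-PRO-GFP reporter HT1080 cells. Dosing: single-point 20 µM compound, 1% DMSO. Controls: DMSO and RFP-L50D-GFP cell wells. Timing: cells overnight before dosing, compound overnight, 37 °C, 5% CO2. Measure: GFP/RFP fluorescence ratio.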
# NR1D1 mod conf: confirmation of modulators of human Rev-erb alpha DNA binding | shares compounds with NR1D1 modulator | Rev-erb alpha FITC-DNA binding, fluorescence polarization, 90 min | activation, % at 25 µM | 61% of 3,000 active | AID 1259319;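 active means activation at or above a set limit, or at least 3 SD above the negative control mean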;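 further: 0% = 35 nM protein with DMSO and 100% = 750 nM protein high control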
# RORg DNA counter: affects RORgamma DNA binding in a Rev-erb alpha counter-screen; 8% of 910 active; IC50, µM; AID 1259320; purified RORgamma protein-FITC-DNA binding, fluorescence polarization; shares compounds with NR1D1 modulator;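 active means Compounds whose fitted half-maximal concentration for disrupting protein-DNA binding is below 10 micromolar; the record names Rev-erb in its text, so the target is in doubt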
# The depositor's hits bear a star; i = inactive; . = no result shown.
SMILES,NR1D1 modulator,NR2E3 ag-1,PG9 binder,SKN-1 block,NR2E3 ag-2,MT1-MMP act inh,NR1D1 mod conf,others
CCOC(=O)c1c(NC(=O)c2ccc(S(=O)(=O)N3CCOCC3)cc2)sc2c1CC(C)(C)NC2(C)C,42*,1,1,-10,-26,0,8,
CCN1/C(=C/c2ccc3cc(C)cc(C)c3[n+]2CC)Sc2cc(C)ccc21,31*,.,-7,74,91*,-19,37*,RORg DNA counter=i
COC(=O)Cc1nnn2c1[C@H](C)[C@@H](OC)c1ccccc1-2,2,.,-1,.,.,.,.,
COCCOC1CCN(C(=O)c2cc(COc3ccc(-n4cncn4)cc3)on2)CC1,-5,4,1,10,14,-3,.,
COc1ccccc1CN1Cc2ccccc2Oc2ccccc2S1(=O)=O,4,.,0,.,.,.,.,
CCOC(=O)/C(C#N)=C/Nc1cc(C(=O)OCC)cc2c(OC)c(OC)ccc12,31*,.,1,4,-4,6,-2,
CSc1nc2c(c(-c3ccccc3)c1C#N)CCC2,1,-1,-2,30,12,0,.,
CC(C)CNS(=O)(=O)/C=C/c1ccccc1CCNC(=O)OC(C)(C)C,-3,.,.,.,.,.,.,
CSC1=C(C#N)C(c2ccccc2Cl)C2=C(N1)c1ccccc1C2=O (stereo unspecified),62*,2,0,10,-5,7,20*,
O=c1sc(N2CCN(c3ccccc3F)CC2)nc2ccsc12,24*,4,-2,-12,-115,1,14*,
O=C(CSc1nnc(-c2ccc3c(c2)OCO3)n1-c1ccccc1)c1ccccc1,25*,-7,-1,-4,-4,-4,18*,
CCc1cc2c(C)cc(C)cc2nc1SCC(=O)Nc1cc(C)on1,97*,3,0,5,-17,2,19*,
C=CCn1c(=NC(=O)c2ccco2)sc2cc(C(=O)OCC)ccc21,29*,-1,6,0,-49,2,23*,
O=S(=O)(c1ccccc1)c1nnn2c1nc(NC1CCN(Cc3ccccc3)CC1)c1ccccc12,47*,1,-2,9,-28,-3,16,
COc1ccc(CCNS(=O)(=O)c2ccc(N3CCCC3=O)cc2)cc1,-5,2,1,12,25,1,.,
OCCN1CCN(c2ncnc3ccc(Br)cc23)CC1,-4,0,-1,1,-30,-13,.,
O=c1[nH]c(Nc2ccccc2Cl)cc2ccccc12,-11,1,-1,8,-39,-36,.,
CCOc1ccc(NC(=O)CCSc2ccc3ccccc3n2)cc1,82*,3,-1,5,-14,10,46*,RORg DNA counter=>40
COC(=O)[C@]12C[C@H](CC(=O)NCCCCc3ccccc3)C(=O)N(Cc3ccccc3)C1=C[C@H](C1CCCC1)O[C@@H]2C,0,.,0,.,.,.,.,
O=C(Nc1cccc(O)c1)c1cc(-c2cccs2)on1,1,1,-1,15,-22,2,.,
C(=N\n1cnnc1)/c1ccc(OCc2ccccc2)cc1,4,-3,-1,7,-68,12,.,
CCOC(=O)c1c(C)nc2sc3c(=O)n(-c4ccc(C(C)=O)cc4)cnc3c2c1-c1ccc(OC)cc1,31*,3,1,18,-10,4,19*,
O=C1c2ccccc2C(Nc2ccc(S(=O)(=O)N3CCCCC3)cc2)N1c1ccccn1 (stereo unspecified),25*,4,-1,-5,-29,-11,21*,
O=C(NC1CCCC1)[C@@H]1CCCN1C(=O)[C@@H](NS(=O)(=O)c1ccc(F)cc1F)C1CCCCC1,3,.,2,.,.,.,.,
